T cruzi inh: inhibitors of intracellular T. cruzi growth, primary screen, luminescence, NIH3T3 host cells | T. cruzi beta-gal in NIH3T3, 90 h | inhibition, % (no concentration beside the values) | hit rate 1.4% among 300,000 | AID 1885, 2009;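 active = mean inhibition across valid replicates above about 55%, limit read from the data; inconclusive = mean below that limit but half or more replicates reach it; inactive = mean below it, under half of replicates reach it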;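 note: signal also drops with host cell toxicity which is not excluded here; 0% = plate median of DMSO wells and 100% = zero luminescence signal; higher percent means less beta-gal luminescence so fewer parasites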
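Material: NIH/3T3 host cells with β-galactosidase reporter T. cruzi; Input: 5,000 host fibroblasts per well; Medium: DMEM, 2% fetal bovine serum; Compound: 50 nL DMSO compound solution per well; Schedule: 3 h host attachment, then at least 90 h co-culture; Detection: luminescent β-galactosidase signal after 60 min lysis.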
NALP3 yeast inh: NALP3 inflammasome inhibitors in reconstituted yeast, primary screen, luminescence, uHTS. hit rate 0.39% among 330,000. Yeast reconstituted NLRP3/ASC/caspase-1, beta-gal luminescence, 24 h. inhibition, % at 10 µM;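 active = inhibition of 50% or more; inactive = inhibition below 50%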;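 note: plate controls were induced DMSO wells for no effect and uninduced yeast grown without galactose for full effect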
NALP1 yeast inh: NALP1 inflammasome inhibitors in reconstituted yeast, colorimetric, S. cerevisiae, triplicate retest; hit rate 0.61% among 280,000; S. cerevisiae NALP1/ASC/caspase-1 growth, X-gal OD620, 72 h; AID 2071, 2009; inhibition, % at 10 µM; in the data active = inhibition mostly above about 24%, no sharp cut-off; inactive = mostly below about 32%
Calb FLC: C. albicans growth inhibition with fluconazole, primary screen, CaCi-2 strain, Alamar Blue fluorescence; C. albicans CaCi-2 + fluconazole, 48 h; growth inhibition, % (concentration not given with the values); hit rate 0.57% among 300,000; AID 1979, 2009;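 active = growth inhibition above about 58% in most replicates, limit read from the data, passing the limit was not always enough; inconclusive = exactly half the replicates above a set limit; inactive = most replicates below a set limit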;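 note: all wells also contain fluconazole at 8 µg/ml as a sub-toxic cotreatment; 0% = median of DMSO wells and 100% = median of geldanamycin control wells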
PolyA inhibitor: polyadenylation inhibitors in yeast reporter cells, primary screen, luminescence, S. cerevisiae. S. cerevisiae SKY197-pL101 polyadenylation reporter, beta-gal luminescence; efflux-impaired pdr1/pdr3 knockout yeast; score 100 = 6 SD above DMSO. activity score, % at 12 µM. hit rate 0.02% among 300,000. AID 1875, 2009;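 active = lowest replicate activity score at least 50, where 100 means six control SD above control mean; inconclusive = lowest score under 50 but half or more replicates reach 50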;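 note: yeast exposed to compound for 9 h at 30 °C; higher score means more reporter readthrough which indicates perturbed polyadenylation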
Lmaj promast: Leishmania major promastigote growth inhibition, primary screen. Leishmania major promastigotes, resazurin fluorescence viability. inhibition, % at 10 µM. hit rate 9% among 200,000. AID 1063, 2008; in the data active = inhibition above about 50%;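 note: promastigotes grown with compound for 44 hours at 28 °C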
An asterisk follows results filed as active; u = inconclusive; x = not tested or not shown. The entries come from a sample that favours hits as a whole.

SMILES | T cruzi inh | NALP3 yeast inh | NALP1 yeast inh | Calb FLC | PolyA inhibitor | Lmaj promast
Cc1ccc(-c2nn(-c3ccccc3)cc2CNCc2ccccc2)cc1 | 62* | 34 | 21 | 3 | 10 | 62*
COC(=O)c1nn(-c2nc(-c3cccc(OC)c3)cc(C(F)(F)F)n2)cc1[N+](=O)[O-] | 19 | 5 | 10 | 3 | -1 | 90*
CCN1C(=O)/C(=C2/Sc3ccc(OC)cc3N2C)SC1=Nc1cccc(O)c1 | 48 | 19 | 12 | 11 | 12 | 99*
Cc1ccccc1OC1C(=O)N(Cc2ccc3c(c2)OCO3)C1c1sccc1C (configuration not stated) | 46 | 2 | 17 | -5 | -10 | 17
CCN(CC)S(=O)(=O)c1cc(C(=O)NC2CCCCC2)ccc1C | 13 | -6 | -4 | -3 | 3 | 4
Cc1c(Cl)cccc1Nc1nc(N)nc(CN2CCc3ccccc3C2)n1 | 2 | 15 | -20 | 1 | 1 | 89*
CC(=O)Nc1ccc(C2=NN(C)C(=NCc3ccccc3)SC2)cc1 | -10 | 12 | 2 | 0 | 7 | 67*
CCNC(=O)N1CCN(CCCC(c2ccc(F)cc2)c2ccc(F)cc2)CC1 | x | 16 | x | x | x | x
CCCn1c(C)cc(C(=O)COc2ccc(S(=O)(=O)N(CC)CC)cc2[N+](=O)[O-])c1C | 7 | 16 | 8 | -19 | -2 | 84*
O=C(CSc1nnc(SCc2cccc3ccccc23)s1)N/N=C/c1c[nH]c2ccccc12 | 7 | 15 | 35 | -5 | 4 | 5
CCOc1ccccc1N1CCN(C2=C(NS(=O)(=O)c3cccs3)C(=O)c3ccccc3C2=O)CC1 | 20 | -6 | 24 | 21 | 24 | 99*
CN1CCN(c2ccc(-c3ccc4ccccc4n3)cc2)CC1 | 44 | x | 18 | -4 | 12 | 92*
O=C1c2cccc3c([N+](=O)[O-])ccc(c23)C(=O)N1O | 2 | 11 | 10 | -3 | 10 | x
Cc1ccc(Cn2c(SCC(=O)N(C)C3CCS(=O)(=O)C3)nc3ccccc3c2=O)cc1 (configuration not stated) | 6 | 6 | x | 27 | -5 | x
COc1cc(C(=O)OCc2cc(=O)c(O)co2)ccc1OC(F)F | 7 | 11 | 3 | 102* | -6 | x
Cc1ccnc(NC(=O)c2cccc(S(=O)(=O)N3CCN(c4ccc(F)cc4)CC3)c2)c1 | 44 | 22 | x | -4 | -23 | x
O=C(NNc1ccccc1[N+](=O)[O-])Nc1ccc(Cl)c(Cl)c1 | 38 | 24 | 10 | -18 | -17 | 78*
CC(C)c1ccc(/C=N/n2c(COc3ccccc3)n[nH]c2=S)cc1 | -4 | 37 | 3 | -12 | -9 | x
O=C(CSc1nc(-c2ccccc2)cs1)Nc1nccs1 | -9 | 13 | 18 | 112* | 4 | 3
Fc1ccc(CN2C3=NCCCN3c3ccccc32)cc1 | -2 | 11 | 13 | 5 | 0 | -3
Cc1ccc(C(=O)c2cn[nH]c2-c2cc(Cl)ccc2O)cc1 | -17 | 13 | 18 | 13 | -22 | 98*
CC(OC(=O)CCN1C(=O)c2cccc([N+](=O)[O-])c2C1=O)C(=O)Nc1cc(Cl)cc(Cl)c1 (configuration not stated) | -7 | 6 | 16 | -4 | 5 | 54*
CSc1ccc(Cl)c(C(=O)OCC(=O)Nc2ccccc2OC(F)F)c1 | -26 | 12 | 24 | 2 | 0 | -4
CCOc1ccccc1CN1CCN(Cc2nc3ccccc3s2)CC1CCO (configuration not stated) | 58* | 22 | -1 | -9 | 2 | 8
COc1ccc(CCNCC(O)COc2cccc(Br)c2)cc1 (configuration not stated) | 45 | 24 | 4 | 9 | -13 | 52*
SMILES | T cruzi inh | NALP3 yeast inh | NALP1 yeast inh | Calb FLC | PolyA inhibitor | Lmaj promast
CCOc1ccc(N=Nc2ccc(O)c3ncccc23)cc1 | 65* | 7 | 28 | 83* | -5 | x
CCSc1nnc(C)c2ccccc12 | -4 | 0 | 8 | 0 | -4 | 0
CN1C(=S)SC2CS(=O)(=O)CC21 (configuration not stated) | -3 | 4 | x | -3 | -6 | x
CS(=O)(=O)c1ccc(NC(=O)C2CCCN(C(=O)c3ccc(Cl)cc3)C2)cc1 (configuration not stated) | x | 0 | x | x | x | x
Cc1ccc(Oc2ccc(NC(=O)Cn3ccsc3=N)cc2)cc1 | 37 | 11 | 17 | 4 | 9 | 100*
Cc1cc(C)c2c(N)c(C(=O)Nc3ncc(C)s3)sc2n1 | x | 13 | 4 | x | x | 68*
Fc1ccc(NCc2nnc(SCc3ccccc3)o2)cc1 | 0 | 25 | 3 | 13 | -8 | -4
CC/C(=N/NC(=O)c1ccccc1O)c1c(C)[nH]n(-c2ccccc2)c1=O | -11 | -7 | x | 101* | -4 | x
CCOC(=O)C1CCN(CCC(=O)Nc2ccc(Cl)cc2)CC1 | 6 | 4 | 26 | -3 | -1 | 91*

Screening results: PubChem BioAssay, several laboratories
